Experimental data reported in ChEMBL document CHEMBL3992510, “Urea Derivatives of 2-Aryl-benzothiazol-5-amines: A New Class of Potential Drugs for Human African Trypanosomiasis” (J Med Chem, 2017).

Legend:
[1] = Drug level in mouse plasma at 5 mg/kg, ip administered as single dose measured at 1 hr post dose by liquid chromatography/tandem mass spectrometric analysis; assay type: ADME, organism-based
Procedure, shortened: (§1)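 Single ip dose of 5 mg/kg in 5% DMSO/7% Tween 80/3% EtOH in 0.9% saline, three mice per compound (six for one compound). At 1 h, plasma is separated by centrifugation and brain homogenized in acetonitrile. Both are quantified by LC-MS/MS, with brain corrected for 3% v/w blood. Brain/plasma ratio is reported as mean ± SEM.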

[2] = tested on: Trypanosoma brucei brucei; experiment: Antitrypanosomal activity against Trypanosoma brucei brucei BF427 assessed as growth inhibition measured after 48 hrs by Alamar blue assay; assay type: functional; conditions: BF427, 48 h
Procedure, shortened: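 Bloodstream-form parasites in HMI-9 medium are exposed to serial compound dilutions in triplicate. Viability is read with Alamar Blue at 48 h. EC50 and EC90 come from nonlinear regression. Pentamidine isethionate is the control.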

[3] = Drug level in mouse brain at 5 mg/kg, ip administered as single dose measured at 1 hr post dose by liquid chromatography/tandem mass spectrometric analysis; assay type: ADME, organism-based; conditions: read-out: Drug uptake; procedure, shortened: as §1
[4] = Ratio of drug level in brain to plasma in mouse at 5 mg/kg, ip administered as single dose measured at 1 hr post dose by liquid chromatography/tandem mass spectrometric analysis; assay type: ADME, organism-based; procedure, shortened: as §1
[5] = Selectivity index, ratio of EC50 for human HepG2 cells to EC50 for Trypanosoma brucei brucei BF427; assay type: toxicity; conditions: read-out: Ratio EC50
[6] = Cytotoxicity against human CRL8155 cells assessed as growth inhibition after 48 hrs by Alamar blue assay; assay type: cell-based; conditions: for EC50: Homo sapiens, CRL8155, 48 h; for EC90: human, crl8155, 48 h
Procedure, shortened: (§2)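 CRL-8155 lymphoblasts or HepG2 hepatocellular carcinoma cells are exposed 48 h to serial compound dilutions in quadruplicate. Growth is read with Alamar Blue, and 50% and 90% inhibitory concentrations come from nonlinear regression. Quinacrine is the control.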

[7] = Selectivity index, ratio of EC50 for human CRL8155 cells to EC50 for Trypanosoma brucei brucei BF427; assay type: toxicity; conditions: read-out: Ratio EC50
HepG2 = experiment: Cytotoxicity against human HepG2 cells assessed as growth inhibition after 48 hrs by Alamar blue assay; assay type: cell-based; conditions: for EC50: Homo sapiens, HepG2, 48 h; for EC90: human, hepg2, 48 h; procedure, shortened: as §2
[8] = Stability in mouse liver microsomes assessed as compound remaining at 1.5 uM in presence of NADPH measured after 5 mins by liquid chromatography/tandem mass spectrometric analysis; assay type: ADME, microsome; conditions: read-out: Stability
Liver [9] = experiment: Half life in mouse liver microsomes at 1.5 uM in presence of NADPH by liquid chromatography/tandem mass spectrometric analysis; assay type: ADME, microsome
Liver [10] = experiment: Half life in human liver microsomes at 1.5 uM in presence of NADPH by liquid chromatography/tandem mass spectrometric analysis; assay type: ADME, microsome
[11] = Stability in human liver microsomes assessed as compound remaining at 1.5 uM in presence of NADPH measured after 60 mins by liquid chromatography/tandem mass spectrometric analysis; assay type: ADME, microsome; conditions: read-out: Stability
Procedure, shortened: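 Pooled liver microsomes (0.5 mg/mL) are preincubated 5 min at 37 °C in 0.16 M KH2PO4 with 1 mM NADPH, then test compound is added at 1.5 μM. Aliquots are quenched with 4 volumes of acetonitrile at 0, 5, 10, 15, 30 and 60 min and analyzed by LC-MS/MS. Percent remaining at 5 or 60 min is given when t1/2 is outside the 5–60 min range. Controls: testosterone, dextromethorphan.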

SMILES | concentration at 1 h [1] [nM] | EC50 [2] [µM] | EC90 [2] [µM] | concentration at 1 h [3] [nM] | BPR [4] | selectivity ratio [5] | EC50 [6] [µM] | EC90 [6] [µM] | selectivity ratio [7] | EC50 (HepG2) [µM] | EC90 (HepG2) [µM] | remaining at 5 min, 1.5 µM [8] [%] | t1/2 (Liver [9]) [min] | t1/2 (Liver [10]) [min] | remaining at 1 h, 1.5 µM [11] [%]
O=C(Nc1ccc2sc(-c3ccc(F)c(F)c3)nc2c1)N1CCC(F)(F)C1 | 2810 | 0.934 | 1.66 | 21700 | 7.92 | > 54 | > 50 | > 50 | > 54 | > 50 | > 50 |  |  |  | 
O=C(NCCc1nc(-c2cccc(F)c2)cs1)N1CCCC(F)C1 (stereo not drawn) |  | 0.0285 | 0.0557 |  |  | > 1750 | > 50 | > 50 | > 1750 | > 50 | > 50 | 18 | < 5 | 10 | 
O=C(Nc1ccc2sc(-c3ccccc3)nc2c1)N1CCCCC1 |  | 0.366 | 0.809 |  |  | > 137 | > 50 | > 50 | > 137 | > 50 | > 50 |  | 17 |  | 62
O=C(NCCc1nc(-c2cccc(F)c2)cs1)N1CCCC(F)(F)C1 |  | 0.108 | 0.168 |  |  | > 463 | > 50 | > 50 | > 463 | > 50 | > 50 | 14 | < 5 | 5.1 | 
O=C(NCCc1nc(-c2cccc(F)c2)cs1)N1CCC(F)(F)CC1 |  | 0.164 | 0.23 |  |  | > 305 | > 50 | > 50 | > 305 | > 50 | > 50 | 20 | < 5 | 5.8 | 
O=C(NCCc1nc(-c2cccc(F)c2)cs1)N1CCC(F)CC1 |  | 0.0366 | 0.0575 |  |  | > 1370 | > 50 | > 50 | > 1370 | > 50 | > 50 | 5.5 | < 5 | 5.6 | 
O=C(Nc1ccc2sc(-c3ccc(F)c(F)c3)nc2c1)N1CC[C@@H](F)C1 | 1200 | 0.326 | 0.491 | 6350 |  | > 153 | > 50 | > 50 | > 153 | > 50 |  |  |  |  | 
S=C(NCCc1nc(-c2ccccc2)cs1)c1ccccc1 |  | 1.44 | 2.63 |  |  |  |  |  |  |  |  | 0 | < 5 |  | 
O=C(NCCc1nc(-c2ccccc2)cs1)N1CCCCC1 |  |  |  |  | 0.613 |  |  |  |  |  |  |  |  |  | 
CC(C)(CNC(=O)N1CCCCC1)c1nc(-c2ccccc2)cs1 |  | 1.3 | 2.4 |  |  |  |  |  |  |  |  | 0 | < 5 |  | 
O=C(Nc1ccc2sc(-c3cccc(F)c3)nc2c1)N1CCCC1 | 2220 | 0.158 | 0.391 | 2280 |  | > 316 | > 50 | > 50 | > 316 | > 50 | > 50 |  | 12 | 37 | 
CC(C)(Cc1csc(-c2ccccc2)n1)NC(=O)N1CCCCC1 |  | 7.84 | 9.9 |  |  |  |  |  |  |  |  | 0 | < 5 |  | 
Cl.S=C(NCCc1nc(-c2ccccc2)cs1)N1CCCCC1 | 2000 | 0.0243 | 0.0424 | 187 | 0.089 | > 2060 | > 50 | > 50 | > 2060 | > 50 | > 50 | 1.8 | < 5 | 8.2 | 
O=C(Nc1ccc2sc(-c3ccccc3)nc2c1)c1ccccc1 |  | 2.38 | 7.74 |  |  |  |  |  |  |  |  |  | 50 |  | 53
O=C(Nc1ccc2sc(-c3ccc(F)c(F)c3)nc2c1)N1CCC(C(F)(F)F)C1 (stereo not drawn) | 4150 | 1.69 | 4.88 | 1970 |  |  |  |  |  |  |  |  |  |  | 
O=C(Nc1ccc2sc(-c3cccc(F)c3F)nc2c1)N1CCCC1 | 1300 | 0.183 | 0.394 | 2310 |  | > 273 | > 50 | > 50 | > 273 | > 50 | > 50 |  |  |  | 
O=C(Nc1ccc2sc(-c3ccc(F)c(F)c3)nc2c1)N1CCCCC1 | 2520 | 0.223 | 0.282 | 1290 |  | > 224 | > 50 | > 50 | > 224 | > 50 | > 50 |  |  |  | 
O=C(Nc1ccc2sc(-c3ccccc3)nc2c1)N1CCCC1 | 3400 | 0.325 | 0.817 | 4240 |  | > 154 | > 50 | > 50 | > 154 | > 50 | > 50 |  | 18 | 30 | 
O=C(Nc1ccc2sc(-c3ccc(F)c(F)c3)nc2c1)N1CCC(F)CC1 | 2510 | 0.341 | 0.596 | 2520 |  | > 147 | > 50 | > 50 | > 147 | > 50 | > 50 |  |  |  | 
O=C(NCCc1nc(-c2ccccc2)cs1)c1ccccc1 |  |  |  |  | 0.3 |  |  |  |  |  |  |  |  |  | 
O=C(Nc1ccc2oc(-c3ccccc3)nc2c1)N1CCCCC1 |  | 2.8 | 9.3 |  |  |  |  |  |  |  |  |  | 11 |  | 77
